Assay results as given in ChEMBL document CHEMBL4130474, “Spirotriazoline oxindoles: A novel chemical scaffold with in vitro anticancer properties” (Eur J Med Chem, 2017).

Experiments:
[1] = Selectivity index, ratio of IC50 for antiproliferative activity in HEK293T cells to IC50 for antiproliferative activity in human MDA-MB-231 cells; assay type: toxicity, cell-based; conditions: HEK293T cells versus MDA-MB-231 cells, read-out: Ratio IC50
Summary of the method: (§1)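 Ratio of HEK 293T IC50 to MDA-MB-231 IC50 from 72 h MTT assays.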

[2] = Selectivity index, ratio of IC50 for antiproliferative activity in HEK293T cells to IC50 for antiproliferative activity in human p53 (-/-) human HCT116 cells; assay type: toxicity, cell-based; conditions: HEK293T cells versus p53 (-/-) HCT116 cells, read-out: Ratio IC50
HCT-116 [3] = experiment: Antiproliferative activity in p53 (+/+) human HCT116 cells incubated for 72 hrs by MTS assay; assay type: functional, cell-based; conditions: HCT-116, 72 h
Summary of the method: (§2)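 HCT116 p53(+/+) or p53(−/−) seeded at 1 × 10⁵ cells/mL, adhered 24 h, then treated 72 h with compounds diluted from DMSO stocks. Viability by MTS (CellTiter96 AQueous) with absorbance at 490 nm. Duplicate wells, three independent experiments; IC50 by non-linear regression.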

[4] = Selectivity index, ratio of IC50 for antiproliferative activity in HEK293T cells to IC50 for antiproliferative activity in human p53 (+/+) human HCT116 cells; assay type: toxicity, cell-based; conditions: HEK293T cells versus p53 (+/+) HCT116 cells, read-out: Ratio IC50
MCF7 = experiment: Antiproliferative activity in human MCF7 cells incubated for 72 hrs by MTT assay; assay type: functional, cell-based; conditions: MCF7, 72 h
Summary of the method: (§3)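 Cells grown in RPMI 1640 with 10% FBS, penicillin/streptomycin; seeded at 2 × 10⁵ cells/mL, allowed to adhere 24 h, then exposed 72 h to compounds diluted in medium from DMSO stocks. MTT added after medium change, 3 h, formazan dissolved in DMSO, absorbance at 570 nm. Triplicate wells, at least 3 independent experiments; IC50 by non-linear regression.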

HCT-116 [5] = experiment: Antiproliferative activity in p53 (-/-) human HCT116 cells incubated for 72 hrs by MTS assay; assay type: functional, cell-based; conditions: HCT-116, 72 h; summary of the method: as §2
[6] = Selectivity index, ratio of IC50 for antiproliferative activity in HEK293T cells to IC50 for antiproliferative activity in human MCF7 cells; assay type: toxicity, cell-based; conditions: HEK293T cells versus MCF7 cells, read-out: Ratio IC50
Summary of the method: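 Ratio of HEK 293T IC50 to MCF-7 IC50 from 72 h MTT assays.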

[7] = Potency index, ratio of IC50 for antiproliferative activity in human MCF7 cells to IC50 for antiproliferative activity in human MDA-MB-231 cells; assay type: functional
[8] = Potency index, ratio of IC50 for antiproliferative activity in human p53 (+/+) human HCT116 cells to IC50 for antiproliferative activity in human MDA-MB-231 cells; assay type: functional
MDA-MB-231 = experiment: Antiproliferative activity in human MDA-MB-231 cells incubated for 72 hrs by MTT assay; assay type: functional, cell-based; conditions: MDA-MB-231, 72 h; summary of the method: as §3
HEK-293T = experiment: Antiproliferative activity in human HEK293T cells incubated for 72 hrs by MTT assay; assay type: cell-based; summary of the method: as §3
[9] = Potency index, ratio of IC50 for antiproliferative activity in human p53 (-/-) human HCT116 cells to IC50 for antiproliferative activity in human MDA-MB-231 cells; assay type: functional
[10] = […], ratio of IC50 for antiproliferative activity in HEK293T cells to IC50 for antiproliferative activity in human MDA-MB-231 cells; assay type: toxicity, cell-based; conditions: HEK293T cells versus MDA-MB-231 cells, read-out: Ratio IC50; summary of the method: as §1

IC50 (HCT-116 [3]) | IC50 (MCF7) | IC50 (HCT-116 [5]) | IC50 (MDA-MB-231) | Structure (SMILES) | selectivity ratio [1] | selectivity ratio [2] | selectivity ratio [4] | selectivity ratio [6] | Ratio IC50 [7] | Ratio IC50 [8] | IC50 (HEK-293T) | Ratio IC50 [9] | selectivity ratio [10]
13.5 µM | 11 µM | 15.9 µM | 4.6 µM | O=C1Nc2ccc(Br)cc2C12N(c1ccccc1)N=C(c1ccccc1)N2c1ccc(F)c(Cl)c1 (stereo unspecified) | ≥ 2.4 | < 2 | < 2 | < 2 | >=2.4 | >=2.4 | 16.6 µM | >=2.4 | 
 | 37.7 µM |  |  | O=C1Nc2ccc(Cl)cc2[C@]12[C@@H](c1ccccc1)C(c1ccccc1)=NN2c1ccccc1 |  |  |  |  |  |  |  |  | 
15 µM | 11.4 µM | 17.2 µM | 15 µM | O=C1Nc2ccc(Br)cc2C12N(c1ccc(Cl)cc1)N=C(c1ccccc1)N2c1cccc(Cl)c1 (stereo unspecified) |  | < 2 | < 2 | < 2 |  |  | 16.2 µM |  | 
12 µM | 9.8 µM | 13.1 µM | 10.7 µM | O=C1Nc2ccc(Br)cc2C12N(c1cccc(Cl)c1)N=C(c1ccccc1)N2c1cccc(Cl)c1 (stereo unspecified) |  | < 2 | < 2 | < 2 |  |  | 16.9 µM |  | 
21.6 µM | 19.1 µM | 22.1 µM | 11.7 µM | O=C1Nc2ccc(Cl)cc2C12N(c1ccccc1)N=C(c1ccccc1)N2c1ccccc1 (stereo unspecified) |  | < 2 | < 2 | < 2 |  |  | 32.6 µM |  | 
10.8 µM | 10.1 µM | 10.8 µM | 14.6 µM | O=C1Nc2ccc(Br)cc2C12N(c1ccccc1)N=C(c1ccc(Cl)cc1)N2c1cccc(Cl)c1 (stereo unspecified) |  | < 2 | < 2 | < 2 |  |  | 20.3 µM |  | 
 | 10 µM |  | 12.6 µM | O=C1Nc2ccc(Br)cc2[C@]12[C@@H](c1cccc(Cl)c1)C(c1ccccc1)=NN2c1ccccc1 |  |  |  |  |  |  |  |  | 
25.3 µM | 13.1 µM | 34.6 µM | 14.5 µM | O=C1Nc2ccccc2C12N(c1ccccc1Cl)N=C(c1cccc(Cl)c1)N2c1ccc(Cl)cc1 (stereo unspecified) |  | < 2 | < 2 | 2.7 |  |  | 35 µM |  | 
16.8 µM | 10.9 µM | 18.5 µM | 8.2 µM | O=C1Nc2ccccc2C12N(c1ccccc1)N=C(c1ccc(Cl)cc1)N2c1ccc(Cl)cc1 (stereo unspecified) |  | < 2 | < 2 | 2.1 |  |  | 22.7 µM |  | 
16.3 µM | 16.8 µM | 18.2 µM | 5.2 µM | O=C1Nc2ccc(Br)cc2C12N(c1ccccc1)N=C(c1ccccc1)N2c1ccc(Cl)cc1 (stereo unspecified) | ≥ 2.4 | < 2 | < 2 | < 2 | >=2.4 | >=2.4 | 21.6 µM | >=2.4 | 
 | 21.8 µM |  | 23.7 µM | O=C1Nc2c(Br)cccc2C12N(c1ccccc1)N=C(c1ccccc1)N2c1ccccc1 (stereo unspecified) |  |  |  |  |  |  |  |  | 
 | 28.4 µM |  | 24.8 µM | O=C1Nc2ccccc2C12N(c1ccccc1Cl)N=C(c1ccccc1)N2c1ccc(Cl)cc1 (stereo unspecified) |  |  |  |  |  |  |  |  | 
21.5 µM | 10.2 µM | 31.6 µM | 11.7 µM | O=C1Nc2ccc(Br)cc2C12N(c1ccccc1Cl)N=C(c1ccccc1)N2c1cccc(Cl)c1 (stereo unspecified) |  | < 2 | < 2 | < 2 |  |  | 20.9 µM |  | 
19.9 µM | 13.7 µM | 22.1 µM | 12.5 µM | O=C1Nc2ccccc2C12N(c1ccccc1)N=C(c1ccccc1)N2c1cccc(Cl)c1 (stereo unspecified) |  | < 2 | < 2 | < 2 |  |  | 25.7 µM |  | 
19.8 µM | 14.2 µM | 18.5 µM | 15.7 µM | O=C1Nc2ccccc2C12N(c1cccc(Cl)c1)N=C(c1ccccc1)N2c1ccc(Cl)cc1 (stereo unspecified) |  | < 2 | < 2 | < 2 |  |  | 15.4 µM |  | 
22.2 µM | 12.3 µM | 25.8 µM | 14.1 µM | COc1ccc(C2=NN(c3ccccc3)C3(C(=O)Nc4ccc(Br)cc43)N2c2cccc(Cl)c2)cc1 (stereo unspecified) |  | < 2 | < 2 | < 2 |  |  | 25.9 µM |  | 
18.5 µM | 10.1 µM | 18.7 µM | 9 µM | O=C1Nc2ccccc2C12N(c1ccc(Cl)cc1)N=C(c1ccccc1)N2c1ccc(Cl)cc1 (stereo unspecified) |  | < 2 | < 2 | < 2 |  |  | 15.8 µM |  | 
17.4 µM | 13.1 µM | 16.1 µM | 11.6 µM | O=C1Nc2ccccc2C12N(c1ccccc1)N=C(c1cccc(Cl)c1)N2c1ccc(Cl)cc1 (stereo unspecified) |  | < 2 | < 2 | < 2 |  |  | 20.5 µM |  | 
 | 22.4 µM |  | 16.9 µM | O=C1Nc2c(Cl)cccc2[C@]12[C@@H](c1ccccc1)C(c1ccccc1)=NN2c1ccccc1 |  |  |  | > 4.5 |  |  | > 100 µM |  | 
10.2 µM | 6.9 µM | 9 µM | 7 µM | O=C1Nc2ccc(Br)cc2C12N(c1cccc(Cl)c1)N=C(c1cccc(Cl)c1)N2c1cccc(Cl)c1 (stereo unspecified) |  | < 2 | < 2 | < 2 |  |  | 9 µM |  | 
23.7 µM | 10.8 µM | 20.1 µM | 8.9 µM | O=C1Nc2c(Cl)cccc2C12N(c1ccccc1)N=C(c1ccccc1)N2c1ccccc1 (stereo unspecified) |  | 2.5 to 4.2 | 2.5 to 4.2 | 2.5 to 9.3 |  |  | > 100 µM |  | ≥ 2.5
12.6 µM | 8 µM | 13 µM | 10.2 µM | O=C1Nc2ccc(Br)cc2C12N(c1ccccc1)N=C(c1cccc(Cl)c1)N2c1cccc(Cl)c1 (stereo unspecified) |  | < 2 | < 2 | < 2 |  |  | 12.5 µM |  | 
15 µM | 24.1 µM | 18.5 µM | 10.7 µM | O=C1Nc2ccccc2C12N(c1ccccc1)N=C(c1ccccc1)N2c1ccc(Cl)cc1 (stereo unspecified) |  | 2.5 to 4.1 | 2.5 to 4.1 | 2.5 to 4.1 |  |  | > 100 µM |  | ≥ 2.5
 | > 100 µM |  |  | O=C1Nc2ccccc2[C@]12[C@@H](c1ccccc1)C(c1ccccc1)=NN2c1ccccc1 |  |  |  |  |  |  |  |  | 
 | 36.2 µM |  | 23.4 µM | O=C1Nc2ccccc2C12N(c1ccccc1)N=C(c1ccccc1)N2c1ccccc1 (stereo unspecified) |  |  |  |  |  |  |  |  | 
 | 19.5 µM |  | 32.3 µM | O=C1Nc2ccccc2C12N(c1ccccc1)N=C(c1ccccc1)N2c1ccc(F)c(Cl)c1 (stereo unspecified) |  |  |  |  |  |  |  |  | 

Structure (SMILES) | IC50 (HCT-116 [3]) | IC50 (MCF7) | IC50 (HCT-116 [5]) | IC50 (MDA-MB-231) | selectivity ratio [1] | selectivity ratio [2] | selectivity ratio [4] | selectivity ratio [6] | Ratio IC50 [7] | Ratio IC50 [8] | IC50 (HEK-293T) | Ratio IC50 [9] | selectivity ratio [10]
COc1ccc(C2=N[C@@H](c3ccc(Cl)cc3)[C@@H](c3ccc(Cl)cc3)N2C(=O)N2CCNC(=O)C2)c(OC(C)C)c1 [NUTLIN-3] |  |  | 47.8 µM |  |  |  |  |  |  |  |  |  | 
